Laboratory results reported in article PMC9516696 (RSC Advances, 2022).
Entries after “also recorded” stand apart in the source; their conditions may differ.

Key:
[1] = system: MCF7 cell line (human breast adenocarcinoma); assay: MTT cytotoxicity assay, MCF7; assay type: cell-based
Method in brief: (§1)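 Cells (1 × 10^4 per well in 0.2 mL medium) were exposed to test compounds, pre-dissolved in DMSO, at 0.01–1 mM for 24 h. Compounds were then washed out with three PBS washes, and MTT was read at once. Five replicates per concentration, each repeated at least three times; IC50 given as mean + SD. MCF7, A549 and HaCaT were grown in DMEM with 10% FBS and 1% streptomycin/penicillin. DU-145 and HEK293T were grown in MEM with 10% FBS. All cultures were kept at 37 °C, 5% CO2.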

[2] = Stability in DMSO solution by FT-IR; assay type: physicochemical; conditions: 2% solution in DMSO, 0-96 h, qualitative
Method in brief: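 ATR FT-IR of 2% solutions of the complexes in DMSO, one drop on the diamond plate, recorded at 1, 24, 48, 72 and 96 h. Settings: 2 cm−1 resolution, 128 scans, 4000–400 and 600–100 cm−1, room temperature. Solution spectra were compared with the solid-state spectra; qualitative only.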

[3] = system: HEK293T cell line (human embryonic kidney); assay: MTT cytotoxicity assay, HEK293T; assay type: cell-based; conditions: 24 h
Method in brief: as §1

[4] = system: DU-145 cell line (human prostate carcinoma); assay: MTT cytotoxicity assay, DU-145; assay type: cell-based
Method in brief: as §1

[5] = system: A549 cell line (human lung adenocarcinoma); assay: MTT cytotoxicity assay, A549; assay type: cell-based
Method in brief: as §1

[6] = system: HaCat (human keratinocyte); assay: MTT cytotoxicity assay, HaCat; assay type: cell-based; conditions: 24 h
Method in brief: as §1

[7] = Stability in DMSO/H2O; assay type: physicochemical
Method in brief: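 UV-Vis spectra of the complexes in DMSO/H2O (9:1, v/v) at room temperature, recorded right after dissolving and at 48 and 96 h. Full range recorded at 10−6 M; d–d bands recorded at 10−4 M.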

[8] = system: DU-145 cells; assay: Mitochondrial membrane potential, JC-10 assay; assay type: cell-based, human; conditions: DU-145, compounds at IC50, 24 h, JC-10 emission ratio 570 nm/530 nm
Method in brief: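 DU-145 cells were seeded at 1 × 10^4 per 0.2 mL. After 24 h the medium was replaced with test compound solutions, gentamicin (0.5 mg mL−1, positive control) or ciprofloxacin (10 μg mL−1, negative control), then incubated 24 h at 37 °C, 5% CO2. Cells were PBS-washed twice and loaded with JC-10 for 1 h. Emission read at λex 540/λem 570 nm and λex 485/λem 530 nm; red/green ratio reported as mean + SD.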

[9] = system: DU-145 cells; assay: ROS generation, H2DCF-DA assay; assay type: cell-based, human; conditions: DU-145, 24, 48 and 72 h, c = 1 μM
Method in brief: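 DU-145 prostate carcinoma cells grown in MEM with 10% FBS at 37 °C, 5% CO2, seeded in 96-well plates. Cells were exposed continuously to test compound (copper complexes or free ligands), then loaded with the H2DCF-DA probe. ROS was read by fluorescence, with work done in darkness. Signal was related to an untreated negative control and an extra-H2O2 positive control.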

[10] = system: HEK293T and HaCat normal cell lines; assay: Cytotoxicity toward normal cell lines, stated in words; assay type: cell-based, human
Method in brief: as §1

[11] = MCF7, cancer cell line, 24 h, MTT
[12] = HEK293T, non-cancerous cell line, MTT
[13] = DU145, cancer cell line, 24 h, MTT
[14] = A549, cancer cell line, 24 h, MTT
[15] = HaCat, non-cancerous cell line, MTT

Compound | IC50 [1, 11] [µM] | Stability in DMSO solution [2] | IC50 [3, 12] [µM] | IC50 [4, 13] [µM] | Activity toward DU-145 cancer cells [4] | IC50 [5, 14] [µM] | IC50 [6, 15] [µM] | Stability in DMSO/H2O solution ([7]; DMSO/H2O 9:1 v/v, room temperature, 0 min, 48 h and 96 h, UV-Vis) | Structure after dissolving in biological medium ([7]; biological medium, confirmed by UV-Vis and FT-IR) | Reduction of mitochondrial membrane potential [8] | ROS generation compared to negative control (order) [9] | IC50 ([1]; Homo sapiens, MCF7, 24 h) [µM] | IC50 ([3]; Homo sapiens, HEK-293T) [µM] | IC50 ([4]; Homo sapiens, DU-145, 24 h) [µM] | IC50 ([5]; Homo sapiens, A549, 24 h) [µM] | IC50 ([6]; Homo sapiens, HaCaT) [µM] | Toxicity towards normal (healthy) cells [10]
[Cu4OCl6(etpy)4] [Complex 2] | > 1000 | turns into complex 1 | > 1000 | > 1000 | inactive | > 1000 | > 1000 | turns into complex 1 | adopts the same structure as compound 1 | – | – | – | – | – | – | – | –
CCc1ccccn1 [2-Ethylpyridine, 2-ethylpyridine] | – | – | – | – | – | – | – | – | – | most significantly reduced | complex 1 > complex 3 > 2-pyridineethanol > 2-ethylpyridyne | > 1000 | > 1000 | > 1000 | > 1000 | > 1000 | –
OCc1ccccn1 [2-Pyridinemethanol, 2-pyridinemethanol] | – | – | – | – | – | – | – | – | – | – | – | > 1000 | > 1000 | > 1000 | > 1000 | > 1000 | –
N.N.[Cl][Pt][Cl] [Cisplatin, cisplatin, reference compound] | 50.9 ± 2.6 | – | 21 ± 1.8 | 98.3 ± 1.3 | – | 57 ± 1.3 | 13.3 ± 1.1 | – | – | – | – | – | – | – | – | – | –
OCCc1ccccn1 [2-Pyridineethanol, 2-pyridineethanol] | – | – | – | – | – | – | – | – | – | most significantly reduced | complex 1 > complex 3 > 2-pyridineethanol > 2-ethylpyridyne | > 1000 | > 1000 | > 1000 | > 1000 | > 1000 | –
trans-[CuCl2(etpy)2] [Complex 1] | > 1000 | – | > 1000 | > 1000 | inactive | > 1000 | > 1000 | – | – | least effect | complex 1 > complex 3 > 2-pyridineethanol > 2-ethylpyridyne | – | – | – | – | – | did not exhibit toxicity; also recorded: nontoxic
